# From ChEMBL document CHEMBL5357072, “Structural Modification of Noscapine via Photoredox/Nickel Dual Catalysis for the Discovery of S-Phase Arresting Agents” (ACS Med Chem Lett, 2024)
# pIC50: −log10 of the molar value.
# Test system: MOLM-13
# Assay: Cell cycle arrest in human MOLM-13 cells assessed as accumulation of G0/G1 phase cells at 10 uM incubated for 24 hrs by RNase A/PI staining based flow cytometry analysis (reference value: 38.14%)
# Assay type: functional
# Conditions: not given
row,SMILES,Activity [%]
1,COc1ccc2c(c1OC)C(=O)O[C@@H]2[C@H]1c2c(c(Br)c3c(c2OC)OCO3)CCN1C,32.96

# Test system: NB-4
# Assay: Antiproliferative activity against human NB4 cells assessed as inhibition of cell growth incubated for 48 hrs by CCK8 assay
# Assay type: functional, cell-based
# Conditions: NB-4, 48 h
# Method in brief: (§1)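 CCK-8 growth-inhibition assay in the malignant haematological lines MOLM-13, NB4 and Jeko-1 and in normal PBMC. Cells were treated across a range of doses and IC50 taken as the half-maximal growth-inhibitory concentration. Data are mean ± SD of triplicate samples, and experiments were repeated at least three times.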
row,SMILES,pIC50
1,COc1ccc2c(c1OC)C(=O)O[C@@H]2[C@H]1c2c(c(Br)c3c(c2OC)OCO3)CCN1C,4.79

# Test system: MOLM-13
# Assay: Cell cycle arrest in human MOLM-13 cells assessed as accumulation of S phase cells at 10 uM incubated for 24 hrs by RNase A/PI staining based flow cytometry analysis (reference value: 50.12%)
# Assay type: functional
# Conditions: not given
row,SMILES,Activity [%]
1,COc1ccc2c(c1OC)C(=O)O[C@@H]2[C@H]1c2c(c(Br)c3c(c2OC)OCO3)CCN1C,30.6

# Test system: MOLM-13
# Assay: Induction of apoptosis in human MOLM-13 cells assessed as early apoptotic cells at 10 uM incubated for 48 hrs by Annexin V-FITC/PI staining based flow cytometric analysis (reference value: 4.10%)
# Assay type: functional
# Conditions: not given
row,SMILES,Activity [%]
1,COc1ccc2c(c1OC)C(=O)O[C@@H]2[C@H]1c2c(c(Br)c3c(c2OC)OCO3)CCN1C,10.63

# Test system: JeKo-1
# Assay: Antiproliferative activity against human JeKo-1 cells assessed as inhibition of cell growth incubated for 48 hrs by CCK8 assay
# Assay type: functional, cell-based
# Conditions: JeKo-1, 48 h
# Method in brief: as §1
row,SMILES,pIC50
1,COc1ccc2c(c1OC)C(=O)O[C@@H]2[C@H]1c2c(c(Br)c3c(c2OC)OCO3)CCN1C,4.94

# Test system: A549
# Assay: Antiproliferative activity against human A549 cells assessed as cell growth inhibition at 10 uM incubated for 48 hrs by CCK8 assay relative to control
# Assay type: functional
# Conditions: read-out: GI
# Method in brief: (§2)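 Single-concentration screen of six cancer cell lines. Cells were exposed to 10 μM compound and growth was measured by CCK-8 assay. Results are reported as inhibition rate at 10 μM.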
row,SMILES,inhibition of growth at 10 µM [%]
1,COc1ccc2c(c1OC)C(=O)O[C@@H]2[C@H]1c2c(c(Br)c3c(c2OC)OCO3)CCN1C,15.9

# Test system: NB-4
# Assay: Antiproliferative activity against human NB4 cells assessed as cell growth inhibition at 10 uM incubated for 48 hrs by CCK8 assay relative to control
# Assay type: functional
# Conditions: read-out: GI
# Method in brief: as §2
row,SMILES,inhibition of growth at 10 µM [%]
1,COc1ccc2c(c1OC)C(=O)O[C@@H]2[C@H]1c2c(c(Br)c3c(c2OC)OCO3)CCN1C,38.3

# Test system: MOLM-13
# Assay: Cell cycle arrest in human MOLM-13 cells assessed as accumulation of G2/M phase cells at 10 uM incubated for 24 hrs by RNase A/PI staining based flow cytometry analysis (reference value: 11.74%)
# Assay type: functional
# Conditions: not given
row,SMILES,Activity [%]
1,COc1ccc2c(c1OC)C(=O)O[C@@H]2[C@H]1c2c(c(Br)c3c(c2OC)OCO3)CCN1C,36.44

# Test system: MOLM-13
# Assay: Antiproliferative activity against human MOLM-13 cells assessed as cell growth inhibition at 10 uM incubated for 48 hrs by CCK8 assay relative to control
# Assay type: functional
# Conditions: read-out: GI
# Method in brief: as §2
row,SMILES,inhibition of growth at 10 µM [%]
1,COc1ccc2c(c1OC)C(=O)O[C@@H]2[C@H]1c2c(c(Br)c3c(c2OC)OCO3)CCN1C,41.9

# Test system: U-251
# Assay: Antiproliferative activity against human U-251 cells assessed as cell growth inhibition at 10 uM incubated for 48 hrs by CCK8 assay relative to control
# Assay type: functional
# Conditions: read-out: GI
# Method in brief: as §2
row,SMILES,inhibition of growth at 10 µM [%]
1,COc1ccc2c(c1OC)C(=O)O[C@@H]2[C@H]1c2c(c(Br)c3c(c2OC)OCO3)CCN1C,< 5

# Test system: MOLM-13
# Assay: Induction of apoptosis in human MOLM-13 cells assessed as viable cells at 10 uM incubated for 48 hrs by Annexin V-FITC/PI staining based flow cytometric analysis (reference value: 92.24%)
# Assay type: functional
# Conditions: read-out: Activity
row,SMILES,viability at 10 µM [%]
1,COc1ccc2c(c1OC)C(=O)O[C@@H]2[C@H]1c2c(c(Br)c3c(c2OC)OCO3)CCN1C,78.1

# Test system: HeLa
# Assay: Antiproliferative activity against human HeLa cells assessed as cell growth inhibition at 10 uM incubated for 48 hrs by CCK8 assay relative to control
# Assay type: functional
# Conditions: read-out: GI
# Method in brief: as §2
row,SMILES,inhibition of growth at 10 µM [%]
1,COc1ccc2c(c1OC)C(=O)O[C@@H]2[C@H]1c2c(c(Br)c3c(c2OC)OCO3)CCN1C,28.1

# Test system: MOLM-13
# Assay: Induction of apoptosis in human MOLM-13 cells assessed as necrotic cells at 10 uM incubated for 48 hrs by Annexin V-FITC/PI staining based flow cytometric analysis (reference value: 0.48%)
# Assay type: functional
# Conditions: not given
row,SMILES,Activity [%]
1,COc1ccc2c(c1OC)C(=O)O[C@@H]2[C@H]1c2c(c(Br)c3c(c2OC)OCO3)CCN1C,0.69

# Test system: MOLM-13
# Assay: Antiproliferative activity against human MOLM-13 cells assessed as inhibition of cell growth incubated for 48 hrs by CCK8 assay
# Assay type: functional, cell-based
# Conditions: MOLM-13, 48 h
# Method in brief: as §1
row,SMILES,pIC50
1,COc1ccc2c(c1OC)C(=O)O[C@@H]2[C@H]1c2c(c(Br)c3c(c2OC)OCO3)CCN1C,4.82

# Test system: JeKo-1
# Assay: Antiproliferative activity against human JeKo-1 cells assessed as cell growth inhibition at 10 uM incubated for 48 hrs by CCK8 assay relative to control
# Assay type: functional
# Conditions: read-out: GI
# Method in brief: as §2
row,SMILES,inhibition of growth at 10 µM [%]
1,COc1ccc2c(c1OC)C(=O)O[C@@H]2[C@H]1c2c(c(Br)c3c(c2OC)OCO3)CCN1C,48.9

# Test system: MOLM-13
# Assay: Induction of apoptosis in human MOLM-13 cells assessed as late apoptotic cells at 10 uM incubated for 48 hrs by Annexin V-FITC/PI staining based flow cytometric analysis (reference value: 3.17%)
# Assay type: functional
# Conditions: not given
row,SMILES,Activity [%]
1,COc1ccc2c(c1OC)C(=O)O[C@@H]2[C@H]1c2c(c(Br)c3c(c2OC)OCO3)CCN1C,10.56
